ChEMBL document CHEMBL4627371, “Discovery of novel heat shock protein (Hsp90) inhibitors based on luminespib with potent antitumor activity” (Bioorg Med Chem Lett, 2020)

Assays:
[1] = Toxicity in BALB/c nu/nu mouse xenografted with human A2780 cells assessed as effect on body weight at 50 mg/kg, iv administered 3 times a week for 3 weeks starting from 5 to 6 days post tumor inoculation; assay type: organism-based; settings: in vivo
How it was run: (§1)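 Human A2780 ovarian adenocarcinoma cells were cultured and implanted into BALB/c-nu/nude mice, n = 6 per group. Tumor size and volume were measured 5 or 6 days later. Compounds were suspended in 1% carboxymethyl cellulose and given intravenously. Deaths and body weight were monitored. Tumor growth inhibition = [1 − (mean treated tumor volume)/(mean control tumor volume)] × 100%.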

[2] = Toxicity in BALB/c nu/nu mouse xenografted with human A2780 cells assessed as mouse death at 50 mg/kg, iv administered 3 times a week for 3 weeks starting from 5 to 6 days post tumor inoculation; assay type: organism-based; settings: in vivo; how it was run: as §1
A2780 [3] = test: Antitumor activity against human A2780 cells xenografted in BALB/c nu/nu mouse assessed as tumor growth inhibition at 50 mg/kg, iv administered 3 times a week for 3 weeks starting from 5 to 6 days post tumor inoculation relative to control; assay type: functional; settings: read-out: TGI; how it was run: as §1
NCI-H1975 = test: Antitumor activity against human NCI-H1975 cells xenografted in BALB/c athymic nu/nu mouse assessed as tumor growth inhibition at 150 mg/kg, iv administered once a week for 3 weeks relative to control; settings: 504 h, read-out: TGI
[4] = Toxicity in BALB/c athymic nu/nu mouse xenografted with human NCI-H1975 cells assessed as effect on body weight at 150 mg/kg, iv administered once a week for 3 weeks; assay type: organism-based; settings: in vivo, 504 h
HCT-116 = test: Cytotoxicity against human HCT116 cells assessed as cell growth inhibition; assay type: functional, cell-based
[5] = Toxicity in BALB/c athymic nu/nu mouse xenografted with human NCI-H1975 cells assessed as mouse death at 150 mg/kg, iv administered once a week for 3 weeks; assay type: organism-based; settings: in vivo, 504 h
A2780 [6] = test: Cytotoxicity against human A2780 cells assessed as cell growth inhibition; assay type: functional, cell-based

CCNC(=O)c1noc(-c2cc(C(C)C)c(O)cc2O)c1-c1ccc(CN2CCOCC2)cc1 [LUMINESPIB]
Activity [1]: Non-Toxic
Activity [2]: Non-Toxic
inhibition in vivo at 50 mg/kg (A2780 [3]): 48%
inhibition in vivo at 150 mg/kg (NCI-H1975): 43.5%
Activity [4]: Non-Toxic
IC50 (HCT-116): 20 nM
Activity [5]: Non-Toxic
IC50 (A2780 [6]): 6 nM
